Tests used:
Conditions in all cases: read-out: IZ
[1] = system: Trichophyton mentagrophytes; test: Antifungal activity against Trichophyton mentagrophytes UPCC 4193 replicate 1 assessed as clearing zone at 30 ug after 3 to 5 days
Escherichia coli [2] = test: Antibacterial activity against Escherichia coli UPCC 1195 replicate 1 assessed as clearing zone at 30 ug after 24 to 48 hrs; format: functional
Procedure, shortened: (§1)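 Agar well diffusion. 0.1 mL of bacterial suspension in 0.1% peptone water is spread on prepoured nutrient agar and overlaid with melted NA cooled to 45 °C. Three equidistant 10 mm wells each receive 200 µL of sample in 95% EtOH. Plates are incubated at room temperature and read at 24–48 h. Clearing-zone diameters are measured in mm and averaged.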

Pseudomonas aeruginosa [3] = test: Antibacterial activity against Pseudomonas aeruginosa UPCC 1244 replicate 2 assessed as clearing zone at 30 ug after 24 to 48 hrs; format: functional
Procedure, shortened: as §1

[4] = system: Trichophyton mentagrophytes; test: Antifungal activity against Trichophyton mentagrophytes UPCC 4193 replicate 3 assessed as clearing zone at 30 ug after 3 to 5 days
[5] = system: Trichophyton mentagrophytes; test: Antifungal activity against Trichophyton mentagrophytes UPCC 4193 replicate 2 assessed as clearing zone at 30 ug after 3 to 5 days
Pseudomonas aeruginosa [6] = test: Antibacterial activity against Pseudomonas aeruginosa UPCC 1244 replicate 1 assessed as clearing zone at 30 ug after 24 to 48 hrs; format: functional
Procedure, shortened: as §1

Candida albicans [7] = test: Antifungal activity against Candida albicans UPCC 2168 replicate 1 assessed as clearing zone at 30 ug after 24 to 48 hrs; format: functional
Procedure, shortened: (§2)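 Yeast is suspended in 0.1% peptone water, and 0.1 mL is spread on glucose yeast peptone agar with a GYP overlay at 45 °C. Three 10 mm wells per plate each get 200 µL of sample in 95% EtOH. Plates are incubated at room temperature and observed after 24–48 h. The mean clearing-zone diameter is recorded in mm.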

Pseudomonas aeruginosa [8] = test: Antibacterial activity against Pseudomonas aeruginosa UPCC 1244 replicate 3 assessed as clearing zone at 30 ug after 24 to 48 hrs; format: functional
Procedure, shortened: as §1

Candida albicans [9] = test: Antifungal activity against Candida albicans UPCC 2168 replicate 3 assessed as clearing zone at 30 ug after 24 to 48 hrs; format: functional
Procedure, shortened: as §2

Escherichia coli [10] = test: Antibacterial activity against Escherichia coli UPCC 1195 replicate 3 assessed as clearing zone at 30 ug after 24 to 48 hrs; format: functional
Procedure, shortened: as §1

Candida albicans [11] = test: Antifungal activity against Candida albicans UPCC 2168 replicate 2 assessed as clearing zone at 30 ug after 24 to 48 hrs; format: functional
Procedure, shortened: as §2

Escherichia coli [12] = test: Antibacterial activity against Escherichia coli UPCC 1195 replicate 2 assessed as clearing zone at 30 ug after 24 to 48 hrs; format: functional
Procedure, shortened: as §1

Staphylococcus aureus = test: Antibacterial activity against Staphylococcus aureus UPCC 1143 replicate 1 assessed as clearing zone at 30 ug after 24 to 48 hrs; format: functional
Procedure, shortened: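 Agar well diffusion. Microbe suspended in 0.1% peptone water; 0.1 mL spread on prepoured nutrient agar, overlaid with melted medium cooled to 45 °C. Three 10 mm wells per plate, 200 µL sample in 95% EtOH per well. Incubated at room temperature and read at 24–48 h. Clearing-zone diameter measured in mm.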

Bacillus subtilis = test: Antibacterial activity against Bacillus subtilis UPCC 1149 replicate 1 assessed as clearing zone at 30 ug after 24 to 48 hrs; format: functional
Procedure, shortened: as §1

CC[C@@H]1O[C@H]1/C=C1/C(=O)C=C[C@@]1(O)CCCC[C@@H]1CCC(=O)O1
zone of inhibition at 30 µg/disc [1]: 12 mm | zone of inhibition at 30 µg/disc (Escherichia coli [2]): 12 mm | zone of inhibition at 30 µg/disc (Pseudomonas aeruginosa [3]): 12 mm | zone of inhibition at 30 µg/disc [4]: 12 mm | zone of inhibition at 30 µg/disc [5]: 12 mm | zone of inhibition at 30 µg/disc (Pseudomonas aeruginosa [6]): 12 mm | zone of inhibition at 30 µg/disc (Candida albicans [7]): 13 mm | zone of inhibition at 30 µg/disc (Pseudomonas aeruginosa [8]): 12 mm | zone of inhibition at 30 µg/disc (Candida albicans [9]): 13 mm | zone of inhibition at 30 µg/disc (Escherichia coli [10]): 12 mm | zone of inhibition at 30 µg/disc (Candida albicans [11]): 13 mm | zone of inhibition at 30 µg/disc (Escherichia coli [12]): 12 mm

O=C(N[C@H](CO)[C@H](O)c1ccc([N+](=O)[O-])cc1)C(Cl)Cl [CHLORAMPHENICOL]
zone of inhibition at 30 µg/disc (Escherichia coli [2]): 23 mm | zone of inhibition at 30 µg/disc (Staphylococcus aureus): 25 mm | zone of inhibition at 30 µg/disc (Pseudomonas aeruginosa [6]): 14 mm | zone of inhibition at 30 µg/disc (Bacillus subtilis): 20 mm

C/C=C/C(=O)C[C@H]1C(=O)C=C[C@@]1(O)CCCC[C@@H]1CCC(=O)O1
zone of inhibition at 30 µg/disc [1]: 13 mm | zone of inhibition at 30 µg/disc (Escherichia coli [2]): 12 mm | zone of inhibition at 30 µg/disc (Pseudomonas aeruginosa [3]): 12 mm | zone of inhibition at 30 µg/disc [4]: 13 mm | zone of inhibition at 30 µg/disc [5]: 13 mm | zone of inhibition at 30 µg/disc (Pseudomonas aeruginosa [6]): 12 mm | zone of inhibition at 30 µg/disc (Candida albicans [7]): 13 mm | zone of inhibition at 30 µg/disc (Pseudomonas aeruginosa [8]): 12 mm | zone of inhibition at 30 µg/disc (Candida albicans [9]): 13 mm | zone of inhibition at 30 µg/disc (Escherichia coli [10]): 12 mm | zone of inhibition at 30 µg/disc (Candida albicans [11]): 13 mm | zone of inhibition at 30 µg/disc (Escherichia coli [12]): 12 mm
